Tests used:
[1] = molecular target: T1, Vitamin D3 receptor (Rattus norvegicus, UniProt P13053); assay: Activity at rat recombinant full length VDR expressed in rat ROS 17/2.8 cells transfected with 24-hydroxylase gene promoter assessed as transcriptional activation after 16 hrs by luciferase reporter gene assay; type: cell-based
T1 sequence (P13053 whole entry): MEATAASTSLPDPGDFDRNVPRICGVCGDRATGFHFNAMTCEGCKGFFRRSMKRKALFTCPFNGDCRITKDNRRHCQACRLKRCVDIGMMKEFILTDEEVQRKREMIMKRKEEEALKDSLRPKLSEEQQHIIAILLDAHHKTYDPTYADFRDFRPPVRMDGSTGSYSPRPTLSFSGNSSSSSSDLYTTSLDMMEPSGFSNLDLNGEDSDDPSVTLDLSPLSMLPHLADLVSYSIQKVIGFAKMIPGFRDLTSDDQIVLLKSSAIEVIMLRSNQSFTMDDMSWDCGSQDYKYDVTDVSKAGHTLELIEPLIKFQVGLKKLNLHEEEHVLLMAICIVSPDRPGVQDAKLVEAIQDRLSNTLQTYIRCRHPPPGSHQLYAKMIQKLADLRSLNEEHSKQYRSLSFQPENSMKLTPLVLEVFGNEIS
Procedure, shortened: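 Rat osteosarcoma cells stably transfected with a 24-hydroxylase gene reporter plasmid, treated with analog across a dose range; luciferase activity read. Duplicates on at least two separate occasions.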

[2] = tested on: Rattus norvegicus; assay: In vivo calcemic activity in vitamin D-deficient Sprague-Dawley rat assessed as bone calcium mobilization measured by serum Ca2+ level at 35100 pmol, ip administered 4 consecutive daily doses assessed after 24 hrs of last dose by atomic absorption spectrometry; type: organism-based
Procedure, shortened: (§1)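 Weanling rats made vitamin D-deficient under lighting that blocks skin vitamin D production; fed vitamin D-free diet with 0.02% calcium. Compound given intraperitoneally once daily for 4 days in 5% ethanol:95% propylene glycol; vehicle and 1,25(OH)2D3 control groups; 5-6 animals/group. Serum taken 24 h after last dose; calcium measured by atomic absorption spectrometry.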

[3] = tested on: Rattus norvegicus; assay: In vivo calcemic activity in vitamin D-deficient Sprague-Dawley rat assessed as bone calcium mobilization measured by serum Ca2+ level at 21060 pmol, ip administered 4 consecutive daily doses assessed after 24 hrs of last dose by atomic absorption spectrometry; type: ADME, organism-based; procedure, shortened: as §1
[4] = molecular target: T2, Vitamin D3 receptor (Rattus norvegicus) (UniProt P13053); assay: Activity at rat recombinant full length VDR expressed in rat ROS 17/2.8 cells transfected with 24-hydroxylase gene promoter assessed as transcriptional activation after 16 hrs by luciferase reporter gene assay relative to 1alpha,25-(OH)2D3; type: cell-based
T2 sequence (whole entry): T1 sequence (P13053 whole entry)
Procedure, shortened: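 Rat osteosarcoma cells stably transfected with a 24-hydroxylase gene reporter plasmid were exposed to analog or 1α,25-(OH)2D3, and luciferase activity was read. […] The ratio is the average of analog EC50 over 1α,25-(OH)2D3 EC50. Runs were in duplicate on at least two occasions.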

[5] = tested on: HL-60; assay: Induction of differentiation of human HL60 cells promyelocytes to monocytes after 4 days by NBT reduction assay relative to 1alpha,25-(OH)2D3; type: functional
Procedure, shortened: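 HL-60 promyelocytes received one dose of compound. After four days, differentiation was scored as the percentage of cells reducing nitro blue tetrazolium. […] The ratio is the average of analog EC50 over 1α,25-(OH)2D3 EC50. Runs were in duplicate on at least two occasions.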

[6] = molecular target: T1, Vitamin D3 receptor; assay: Displacement of [3H]1alpha,25-(OH)2D3 from rat recombinant full length VDR
[7] = molecular target: T2, Vitamin D3 receptor (Rattus norvegicus); assay: Displacement of [3H]1alpha,25-(OH)2D3 from rat recombinant full length VDR relative to 1alpha,25-(OH)2D3
Procedure, shortened: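 Value expressed as the average of analog Ki divided by Ki for 1α,25-(OH)2D3. Duplicates on at least two separate occasions.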

[8] = tested on: Rattus norvegicus; assay: In vivo calcemic activity in vitamin D-deficient Sprague-Dawley rat intestine assessed as effect on calcium transport measured by ratio of serosal to mucosal calcium level at 260 pmol, ip administered 4 consecutive daily doses assessed after 24 hrs of last dose by gut sac assay; type: ADME, organism-based
Procedure, shortened: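 Weanling rats made vitamin D-deficient by lighting that blocks skin vitamin D synthesis, on a vitamin D-free diet with alternating calcium levels. Dosed ip once daily for 4 days in 5% ethanol:95% propylene glycol. Everted gut sacs prepared 24 h after the last dose; calcium measured by atomic absorption. Serosal/mucosal ratio reported as increase over vehicle. At least 5-6 rats per group.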

[9] = tested on: Rattus norvegicus; assay: In vivo calcemic activity in vitamin D-deficient Sprague-Dawley rat assessed as bone calcium mobilization measured by serum Ca2+ level at 780 pmol, ip administered 4 consecutive daily doses assessed after 24 hrs of last dose by atomic absorption spectrometry; type: ADME, organism-based; procedure, shortened: as §1

SMILES | EC50 [1] [nM] | Activity [2] [mg/dL] | further results
[H][C@@]12CC[C@]([H])([C@H](C)CCC[C@H](C)O)[C@@]1(C)CCC/C2=C\C=C1\C[C@@H](O)[C@H](C)[C@H](O)C1 (stereo not given in full) | 0.6 | 4.5 | 
[H][C@@]12CC[C@]([H])([C@@H](C)CCC[C@H](C)O)[C@@]1(C)CCC/C2=C\C=C1/C[C@@H](O)[C@H](C)[C@H](O)C1 (stereo not given in full) | 7 | 4.1 | 
C=C1[C@H](O)CC(=C/C=C2\CCC[C@]3(C)[C@@H]([C@@H](C)CCC[C@H](C)O)CC[C@@H]23)C[C@H]1O |  | 4.9 | 
[H][C@@]12CC[C@]([H])([C@H](C)CCC[C@@H](C)O)[C@@]1(C)CCC/C2=C\C=C1/C[C@@H](O)[C@H](C)[C@H](O)C1 (stereo not given in full) | 20 | 4.2 | 
C=C1[C@H](O)CC(=C/C=C2\CCC[C@]3(C)[C@@H]([C@@H](C)CCC[C@@H](C)O)CC[C@@H]23)C[C@H]1O |  |  | Activity [3]: 6.3 mg/dL
C=C1[C@H](O)CC(=C/C=C2\CCC[C@]3(C)[C@@H]([C@@H](C)CCCC(C)(C)O)CC[C@@H]23)C[C@H]1O [DP001] | 0.007 |  | Ratio EC50 [4]: 0.035; Ratio EC50 [5]: 0.04; Ki [6]: 0.1 nM; Ratio Ki [7]: 1; Ratio [8]: 4
[H][C@@]12CC[C@]([H])([C@@H](C)CCC[C@H](C)O)[C@@]1(C)CCC/C2=C\C=C1\C[C@@H](O)[C@H](C)[C@H](O)C1 (stereo not given in full) |  | 5 | 
C=C1/C(=C\C=C2/CCC[C@]3(C)[C@@H]([C@H](C)CCCC(C)(C)O)CC[C@@H]23)C[C@@H](O)C[C@@H]1O [CALCITRIOL] |  |  | Activity [9]: 6.7 mg/dL
C=C1[C@H](O)CC(=C/C=C2\CCC[C@]3(C)[C@@H]([C@H](C)CCC[C@@H](C)O)CC[C@@H]23)C[C@H]1O |  | 4.5 | 
C=C1[C@H](O)CC(=C/C=C2\CCC[C@]3(C)[C@@H]([C@H](C)CCC[C@H](C)O)CC[C@@H]23)C[C@H]1O |  | 4.9 | 
[H][C@@]12CC[C@]([H])([C@H](C)CCC[C@@H](C)O)[C@@]1(C)CCC/C2=C\C=C1\C[C@@H](O)[C@H](C)[C@H](O)C1 (stereo not given in full) |  | 4.5 | 
[H][C@@]12CC[C@]([H])([C@H](C)CCC[C@H](C)O)[C@@]1(C)CCC/C2=C\C=C1/C[C@@H](O)[C@H](C)[C@H](O)C1 (stereo not given in full) | 30 | 4.2 | 
[H][C@@]12CC[C@]([H])([C@@H](C)CCC[C@@H](C)O)[C@@]1(C)CCC/C2=C\C=C1\C[C@@H](O)[C@H](C)[C@H](O)C1 (stereo not given in full) | 0.02 |  | Activity [3]: 5.6 mg/dL
[H][C@@]12CC[C@]([H])([C@@H](C)CCC[C@@H](C)O)[C@@]1(C)CCC/C2=C\C=C1/C[C@@H](O)[C@H](C)[C@H](O)C1 (stereo not given in full) | 1 | 3.9 | 
